UHRF1 MBD2 ctr = blocks human UHRF1 binding to methylated DNA; UHRF1 binding to methylated oligo, TR-FRET; 370,000 compounds, 0.75% hits; inhibition, % at 4.4 µM; in the data active means inhibition above about 21%;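 further: UHRF1 SRA domain binding a hemimethylated CpG hairpin DNA probe; 0% = median of test compound wells and 100% = reference inhibitor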
LEDGF integ inh = blocks HIV-1 LEDGF/p75-dependent DNA integration | inhibition, % at 3.7 µM | 370,000 compounds, 0.64% hits | TR-FRET IN-LEDGF/p75 DNA integration, Eu/Cy5;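 active means inhibition above the screen-wide mean plus 3 SD, cut at about 13% in these data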;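 further: signal is the Cy5 over europium emission ratio at 671 and 618 nm; 0% = plate median of compound wells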
Rin1 Abl inh = human Rin1-Abl interaction inhibition. P00519+Q13671. TR-FRET Rin1/Abl binding, biochemical. inhibition, % at 7.35 µM. 360,000 compounds, 0.4% hits; in the data active means inhibition above about 5%, passing the limit was not always enough
TDP2 inh = TDP2 (human) inhibition, absorbance primary screen. O95551. recombinant TDP2, T5PNP hydrolysis, p-nitrophenol absorbance 415 nm. inhibition, % at 12.8 µM. 370,000 compounds, 0.34% hits;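 active means inhibition above the mean of all tested compounds plus 3 SD, set per campaign, cut at about 25% in these data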;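 further: 0% = DMSO with enzyme and 100% = buffer with substrate but no TDP2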
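Assay system: Recombinant human TDP2 | Quantity: 120 nM TDP2 per well | Incubation: 2 h at 37 °C | Signal: Epi absorbance | Evaluation: Percent inhibition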
MBD2 inh = MBD2-methylated oligo binding inhibition; Q9UBB5; 370,000 compounds, 0.31% hits; TR-FRET, MBD2 binding to methylated oligonucleotide; inhibition, % at 4.4 µM; in the data active means inhibition above about 13%
Starred values were filed as active, the others as inactive; . = no result shown. An excerpt weighted towards active compounds, which were near 1.9% of everything screened.

SMILES | UHRF1 MBD2 ctr | LEDGF integ inh | Rin1 Abl inh | TDP2 inh | MBD2 inh
CCOC(=O)C1=C(COC(=O)[C@@H](NC(=O)c2cccc(C)c2)C(C)C)NC(=O)NC1C (some centres not stated) | 21.5* | -2.2 | 0.4 | -3.0 | 3.2
COc1ccc(S(=O)(=O)N2CCN(CC(=O)c3ccc(O)c(O)c3)CC2)cc1 | 6.1 | 60.9* | 0.4 | 14.7 | 0.5
COc1ccc(OC)c(NC(=O)C(C)N2c3cccc4cccc(c34)S2(=O)=O)c1 (configuration not stated) | 3.2 | 29.8* | -3.3 | -14.7 | -6.1
CCOc1ccc(-n2c(SCc3nc4ccccc4[nH]3)nnc2-c2cccc(Cl)c2)cc1 | -3.5 | 2.6 | . | -4.1 | 3.8
CC(=NCCc1ccccc1)C1=C(O)CCC1=O | 45.0* | -1.3 | 1.3 | -2.8 | 3.0
CCCCNC(=O)N1CCCC1C(=O)Nc1cccc(OC)c1 (configuration not stated) | -0.5 | 0.3 | . | 1.8 | 2.5
Brc1ccc(CSc2nnc(SCc3ccccc3)s2)cc1 | -1.1 | -3.5 | . | -2.6 | -1.1
Cc1ccc(NC(=S)NC(=O)CC2CC(C)(C)OC2=O)cc1 (configuration not stated) | 62.3* | -2.9 | -2.6 | -5.3 | 3.2
S=C(NCc1ccccc1)NC1CCSc2ccccc21 (configuration not stated) | 23.8* | 7.5 | -1.2 | -1.7 | 7.5
COc1cccc(-c2nnn(CCC(=O)O)n2)c1 | -1.9 | 4.5 | -2.6 | -5.3 | -6.3
Cc1ccc(OCc2nn3c(C4CCCCC4)nnc3s2)cc1 | 1.6 | -2.3 | . | 2.9 | 9.3
CC1CCCN(C(=O)COC(=O)Cc2c[nH]c3ccccc23)C1 (configuration not stated) | 1.2 | 0.8 | 2.3 | 2.5 | -0.6
N#Cc1sc2nc(C3CC3)cc(-c3ccccc3)c2c1N | -0.8 | 1.4 | -0.4 | -0.8 | -3.6
Cc1ccccc1Cn1cc(CN2[C@@H](C)COc3cc(Br)ccc3S2(=O)=O)nn1 | -1.6 | 2.0 | . | -4.0 | 1.1
O=Cc1cccc(OCc2cn(CC(=O)c3ccc(O)cc3)nn2)c1 | 23.9* | 3.4 | -0.2 | 5.5 | 12.2
COc1cc(OC)cc(C2C(C#N)=C(N)Oc3n[nH]c(-c4cccnc4)c32)c1 (configuration not stated) | -8.5 | -2.2 | 2.1 | 6.8 | -3.5
FC(F)(F)c1ccccc1NC(=S)NC1CCN(Cc2ccccc2)CC1 | 36.6* | -2.2 | 1.7 | -4.2 | -0.8
O=C(CCCOc1ccccc1)N1CCN(S(=O)(=O)c2ccc(Cl)cc2)CC1 | 1.2 | 0.8 | 1.4 | 2.1 | 1.2
COc1ccccc1-c1nnc(SCC(=O)NCc2c(C)c(Cl)cc(C(C)C)c2O)o1 | 42.6* | -0.6 | 2.5 | 5.8 | 0.1
Cc1cc(C)n2nc(C(=O)Nc3ccn(Cc4ccccc4C)n3)cc2n1 | 22.9* | 1.6 | -1.4 | -12.4 | -2.5
COc1ccc(-c2nc3c4ccccc4ccn3c2Cc2ccsc2)cc1OC | 21.5* | -0.5 | 3.4 | 5.1 | 12.2
CN1CCN(S(=O)(=O)c2cccc(C(=O)N3CCN(c4ccccc4)CC3)c2)CC1 | 49.2* | -2.2 | 0.2 | 0.2 | 4.3
CCn1nc(C)c(NC(=O)c2ccc(Cl)cc2)c1C | 27.3* | 4.9 | -0.4 | -7.8 | 12.6
COc1ccc2cc3[n+](cc2c1O)CCc1cc2c(cc1-3)OCO2 | 7.5 | 27.2* | . | 23.6 | -1.0
Cc1ccc(/C=c2\sc3nc(-c4ccco4)nn3c2=O)o1 | . | . | 1.2 | . | .
SMILES | UHRF1 MBD2 ctr | LEDGF integ inh | Rin1 Abl inh | TDP2 inh | MBD2 inh
O=S(=O)(c1ccccc1)c1nc(-c2ccccc2Cl)oc1NCCCN1CCOCC1 | 39.6* | -1.9 | 2.1 | -7.2 | 3.4
Cc1cc(C(=O)NP(=O)(N2CCOCC2)N2CCOCC2)c(C)n1-c1ccc(Br)cc1 | 21.2* | -0.4 | -1.8 | 6.7 | 5.6
CC(=O)N1CCOc2cc(S(=O)(=O)NC(C)c3ccccc3)c(Cl)cc21 (configuration not stated) | 29.5* | 1.4 | -0.1 | -6.3 | -8.0
CCOC(=O)c1csc(NC(=O)C2CCCN(S(=O)(=O)c3cc(OC)ccc3OC)C2)n1 (configuration not stated) | -1.6 | 2.0 | . | -1.9 | -4.0
COC(=O)[C@]12C[C@H](CC(=O)NCc3cccc(C(F)(F)F)c3)C(=O)N(Cc3ccc(Cl)cc3Cl)C1=C[C@H](COCc1ccccc1)O[C@@H]2C | 0.2 | -1.3 | . | -3.3 | 1.7
Cc1cccc(NC(=O)NN(C(=O)c2ccccc2Cl)C(C)(C)C)c1 | -1.1 | -3.7 | . | 12.5 | -3.1
COc1ccc(C(Nc2ccccn2)c2oc(CO)cc(=O)c2O)cc1 (configuration not stated) | 2.2 | -3.8 | 7.4* | 7.0 | -1.0
CC(C)NC(=O)c1c(CSc2ccc(Cl)cc2)noc1C(=O)NCc1ccccc1 | 1.6 | -3.3 | -0.9 | -7.9 | 9.7
CSc1nc2nc3c(cc2c(=O)n1-c1ccccc1)COC(C)(C)C3 | 1.7 | 1.2 | 2.3 | 5.8 | 0.3
COCc1ccc(C(=O)N2CCCC(Nc3ccc4c(c3)OCCO4)C2)o1 (configuration not stated) | 20.8* | 7.6 | -2.1 | 22.8 | 9.7
COC(=O)[C@]12C[C@H](CC(=O)NCC3CCCCC3)C(=O)N(Cc3ccccc3)C1=C[C@H](COCc1ccccc1)O[C@@H]2C | 1.0 | 2.7 | . | -0.4 | 2.5
CCOc1ccc(/C=C2/SC(=S)N(n3c(C)ccc3C)C2=O)cc1 | -1.2 | -3.6 | 6.3 | -1.1 | -2.5
CCOC(=O)COc1ccc(S(=O)(=O)N2CCN(c3ccccc3F)CC2)cc1 | 5.0 | 0.0 | 4.5 | -2.9 | 11.1
CCN(CC)C(=O)CC[C@H]1CC[C@]2(CCCN(Cc3nccs3)C2)O1 | 0.8 | 2.7 | . | -3.2 | 7.0
CC(C)N(CC#CCC1(O)c2ccccc2-c2ccccc21)CCO | 28.1* | -1.2 | 3.3 | 0.0 | 12.0
O=C1/C(=C/c2ccc(O)c(O)c2)SC(=S)N1Nc1ccccc1 | . | . | 5.4 | . | .
CC(=O)c1cc(C)c(OCc2cn(CC(=O)c3ccc(O)cc3)nn2)c(C)c1 | 20.8* | 4.9 | 0.4 | -3.9 | 8.5
COc1ccc(C)cc1NC(=O)Nc1ccccc1 | 3.8 | -4.7 | -0.3 | -1.7 | 7.7
CCC(C)n1c(SC(C)C#N)nc2ccccc2c1=O (configuration not stated) | 27.6* | -0.6 | 0.1 | -3.5 | -1.4
CC(C)N(Cc1cn(Cc2ccccc2)nn1)S(=O)(=O)c1ccc(F)cc1Br | 0.0 | 5.1 | . | -6.3 | -3.7
Cc1ccc(S(=O)(=O)N(C)[C@H]2C[C@H]3c4cc(-c5ccccc5C)ccc4CCN3C[C@H]2[C@H](C)O)cc1 | 0.1 | -1.8 | . | 1.7 | 0.7

High-throughput results deposited in PubChem BioAssay by The Scripps Research Institute Molecular Screening Center.
